Active and inactive are the calls of the source. The calls are words filed in the database; no cut-off is given here.
Tested on: Rattus norvegicus
Assay: Antiarthritic activity in Lewis rat assessed as inhibition of streptococal cell wall-induced increase of paw volume at 60 mg/kg, po qd for 10 days administered 10 days after streptococal cell wall challenge by displacement plethysmometer analysis
Type: functional
Details: 240 h
How it was run: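 Female Lewis rats given intraperitoneal group A streptococcal cell wall peptidoglycan-polysaccharide ([…] bodyweight). Only animals developing the acute phase were treated. Oral gavage (0.5 mL) daily from day 10 to day 21 post-SCW, with methylcellulose/Tween 20 vehicle as comparison. Four to eight animals per group, two paw volumes per animal. Paw volume measured on day 21 by water displacement plethysmometer.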

SMILES	inhibition in vivo at 60 mg/kg [%]
O=c1c(Cl)c(OCc2ccc(F)cc2F)cc(CO)n1-c1c(F)cccc1F	33

Target: Vascular endothelial growth factor receptor 2 (Homo sapiens) (UniProt P35968)
Assay: Inhibition of VEGFR2 at 10 uM
Details: not given

inhibition [%]	SMILES
< 50	O=c1c(Cl)c(OCc2ccc(F)cc2F)cc(CO)n1-c1c(F)cccc1F

Tested on: Rattus norvegicus
Assay: Antiinflammatory activity in Lewis rat assessed as inhibition of LPS-induced TNFalpha production at 5 mg/kg, po administered 4 hrs before LPS challenge by ELISA
Type: functional
Details: not given
How it was run: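 Adult male Lewis rats (225–250 g), fasted 18 h with free access to water. Compound or vehicle given by oral gavage (1 mL). LPS (E. coli 0111:B4) given 1 mg/kg i.v. in saline 2, 4 or 6 h later. Serum taken by cardiac puncture 90 min after LPS. TNFα quantified against a recombinant rat TNF standard curve with a four-parameter fit. Two vehicle groups per experiment, three experiments.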

SMILES	inhibition in vivo at 5 mg/kg [%]
O=c1c(Cl)c(OCc2ccc(F)cc2F)cc(CO)n1-c1c(F)cccc1F	81

Target: Mitogen-activated protein kinase 12 (Homo sapiens) (UniProt P53778)
Assay: Inhibition of p38-gamma at 10 uM
Details: not given

Chain of Mitogen-activated protein kinase 12 (Homo sapiens) (P53778 whole entry): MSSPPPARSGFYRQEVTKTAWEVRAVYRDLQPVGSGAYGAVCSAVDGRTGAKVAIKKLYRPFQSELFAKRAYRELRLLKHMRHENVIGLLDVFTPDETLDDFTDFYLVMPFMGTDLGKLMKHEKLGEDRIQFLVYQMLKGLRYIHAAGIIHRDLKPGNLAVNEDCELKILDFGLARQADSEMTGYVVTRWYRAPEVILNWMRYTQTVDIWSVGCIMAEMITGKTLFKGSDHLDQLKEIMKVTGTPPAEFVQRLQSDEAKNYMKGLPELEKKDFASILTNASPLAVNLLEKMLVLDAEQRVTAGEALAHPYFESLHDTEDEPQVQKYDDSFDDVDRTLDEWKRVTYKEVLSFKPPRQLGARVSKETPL

inhibition [%]	SMILES
< 50	O=c1c(Cl)c(OCc2ccc(F)cc2F)cc(CO)n1-c1c(F)cccc1F

Tested on: PBMC
Assay: Antiinflammatory activity in human PBMC assessed as inhibition of LPS-induced TNFalpha production treated 1 hr before LPS challenge measured after 18 hrs
Type: functional, cell-based
Details: not given
How it was run: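 PBMCs isolated by Ficoll from heparinized blood of two healthy donors, in DMEM with 5% endotoxin-free FBS, 2.5 × 10⁵ cells/well. Pretreated 1 h with compound (0.0001–25 µM range), then stimulated 18 h with 22 ng/ml LPS. Final DMSO 0.25%. Secreted TNFα measured by MSD; IC50 reported.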

SMILES	IC50 [nM]
O=c1c(Cl)c(OCc2ccc(F)cc2F)cc(CO)n1-c1c(F)cccc1F	45

Target: Aurora kinase A (Homo sapiens) (UniProt O14965)
Assay: Inhibition of AURKA at 10 uM
Details: not given

inhibition [%]	SMILES
< 50	O=c1c(Cl)c(OCc2ccc(F)cc2F)cc(CO)n1-c1c(F)cccc1F

Target: Mitogen-activated protein kinase 3 (Homo sapiens) (UniProt P27361)
Assay: Inhibition of ERK1 at 10 uM
Details: not given

inhibition [%]	SMILES
< 50	O=c1c(Cl)c(OCc2ccc(F)cc2F)cc(CO)n1-c1c(F)cccc1F

Target: RAF proto-oncogene serine/threonine-protein kinase (Homo sapiens) (UniProt P04049)
Assay: Inhibition of c-RAF at 10 uM
Details: not given

inhibition [%]	SMILES
< 50	O=c1c(Cl)c(OCc2ccc(F)cc2F)cc(CO)n1-c1c(F)cccc1F

Target: T1, Mitogen-activated protein kinase 14 (Homo sapiens, UniProt Q16539)
Assay: Inhibition of p38alpha at 10 uM
Details: not given

T1 sequence (Q16539 whole entry): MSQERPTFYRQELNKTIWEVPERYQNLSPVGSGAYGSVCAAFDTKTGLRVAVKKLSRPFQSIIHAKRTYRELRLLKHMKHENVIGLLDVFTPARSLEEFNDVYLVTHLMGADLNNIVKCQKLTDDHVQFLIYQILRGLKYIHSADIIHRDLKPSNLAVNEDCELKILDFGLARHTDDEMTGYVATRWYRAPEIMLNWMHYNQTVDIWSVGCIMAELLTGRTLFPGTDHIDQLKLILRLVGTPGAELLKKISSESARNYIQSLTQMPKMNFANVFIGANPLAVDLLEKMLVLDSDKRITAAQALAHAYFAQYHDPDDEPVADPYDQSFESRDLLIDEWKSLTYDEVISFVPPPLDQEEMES

inhibition	SMILES
Active	O=c1c(Cl)c(OCc2ccc(F)cc2F)cc(CO)n1-c1c(F)cccc1F

Target: Serine/threonine-protein kinase mTOR (Homo sapiens) (UniProt P42345)
Assay: Inhibition of mTOR at 10 uM
Details: not given

inhibition [%]	SMILES
< 50	O=c1c(Cl)c(OCc2ccc(F)cc2F)cc(CO)n1-c1c(F)cccc1F

Target: Interleukin-1 receptor-associated kinase 4 (Homo sapiens) (UniProt Q9NWZ3)
Assay: Inhibition of IRAK4 at 10 uM
Details: not given

inhibition [%]	SMILES
< 50	O=c1c(Cl)c(OCc2ccc(F)cc2F)cc(CO)n1-c1c(F)cccc1F

Target: Tyrosine-protein kinase Lck (Homo sapiens) (UniProt P06239)
Assay: Inhibition of LCK at 10 uM
Details: not given

inhibition [%]	SMILES
< 50	O=c1c(Cl)c(OCc2ccc(F)cc2F)cc(CO)n1-c1c(F)cccc1F

Tested on: not listed separately
Assay: Metabolic stability in rat liver microsomes assessed as compound remaining at 2 uM after 45 mins by LC/MS analysis
Type: ADME, Microsome
Details: read-out: Stability

remaining at 0.75 h, 2 µM [%]	SMILES
69	O=c1c(Cl)c(OCc2ccc(F)cc2F)cc(CO)n1-c1c(F)cccc1F

Tested on: not listed separately
Assay: Bioavailability in iv and po dosed Sprague-Dawley rat
Type: ADME, organism-based
Details: in vivo

bioavailability [%]	SMILES
32	O=c1c(Cl)c(OCc2ccc(F)cc2F)cc(CO)n1-c1c(F)cccc1F

Target: T1, Mitogen-activated protein kinase 14
Assay: Inhibition of p38alpha assessed as phosphorylation of […] after 60 mins by fluorescence assay
Details: not given
How it was run: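 Cascade assay in which activated p38α (6 pM final) activates unactivated MK2 (1 nM), which phosphorylates FITC-labelled Hsp27 peptide (1 nM) with […]. Inhibitor 0.2–10,000 nM. Room temperature, 60 min, EDTA quench. Phospho-peptide quantified by Caliper LabChip; IC50.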

IC50 [nM]	SMILES
8	O=c1c(Cl)c(OCc2ccc(F)cc2F)cc(CO)n1-c1c(F)cccc1F

Tested on: not listed separately
Assay: Clearance in iv and po dosed Sprague-Dawley rat
Type: ADME, organism-based
Details: in vivo

clearance [mL/min/kg]	SMILES
5.9	O=c1c(Cl)c(OCc2ccc(F)cc2F)cc(CO)n1-c1c(F)cccc1F

Target: Epidermal growth factor receptor (Homo sapiens) (UniProt P00533)
Assay: Inhibition of EGFR at 10 uM
Details: not given

inhibition [%]	SMILES
< 50	O=c1c(Cl)c(OCc2ccc(F)cc2F)cc(CO)n1-c1c(F)cccc1F

Target: Tyrosine-protein kinase JAK1 (Homo sapiens) (UniProt P23458)
Assay: Inhibition of JAK1 at 10 uM
Details: not given

inhibition [%]	SMILES
< 50	O=c1c(Cl)c(OCc2ccc(F)cc2F)cc(CO)n1-c1c(F)cccc1F

Target: High affinity nerve growth factor receptor (Homo sapiens) (UniProt P04629)
Assay: Inhibition of TRKA at 10 uM
Details: not given

Chain of High affinity nerve growth factor receptor (Homo sapiens) (P04629 33-796 limits assumed): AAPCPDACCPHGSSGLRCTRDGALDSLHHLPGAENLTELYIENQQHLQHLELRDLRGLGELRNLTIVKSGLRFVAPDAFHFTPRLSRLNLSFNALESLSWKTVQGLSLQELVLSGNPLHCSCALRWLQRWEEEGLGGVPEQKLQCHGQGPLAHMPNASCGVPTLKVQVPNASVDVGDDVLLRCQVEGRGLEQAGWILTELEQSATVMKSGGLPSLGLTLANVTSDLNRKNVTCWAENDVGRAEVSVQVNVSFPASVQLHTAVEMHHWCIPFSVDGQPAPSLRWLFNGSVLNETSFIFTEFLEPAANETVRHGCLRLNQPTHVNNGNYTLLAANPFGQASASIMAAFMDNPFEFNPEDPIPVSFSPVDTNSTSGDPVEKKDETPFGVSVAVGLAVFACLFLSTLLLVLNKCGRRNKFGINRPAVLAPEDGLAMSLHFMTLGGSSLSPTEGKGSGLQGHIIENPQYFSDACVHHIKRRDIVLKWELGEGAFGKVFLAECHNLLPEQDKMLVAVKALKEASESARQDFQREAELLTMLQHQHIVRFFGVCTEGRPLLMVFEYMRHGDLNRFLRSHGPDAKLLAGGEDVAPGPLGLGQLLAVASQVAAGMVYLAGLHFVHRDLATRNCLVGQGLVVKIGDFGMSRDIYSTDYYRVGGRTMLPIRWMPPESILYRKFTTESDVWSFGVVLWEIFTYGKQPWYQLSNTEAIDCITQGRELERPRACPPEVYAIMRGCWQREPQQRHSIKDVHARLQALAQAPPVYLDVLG

inhibition [%]	SMILES
< 50	O=c1c(Cl)c(OCc2ccc(F)cc2F)cc(CO)n1-c1c(F)cccc1F

Target: Tyrosine-protein kinase ZAP-70 (Homo sapiens) (UniProt P43403)
Assay: Inhibition of ZAP70 at 10 uM
Details: not given

Chain of Tyrosine-protein kinase ZAP-70 (Homo sapiens) (P43403 whole entry): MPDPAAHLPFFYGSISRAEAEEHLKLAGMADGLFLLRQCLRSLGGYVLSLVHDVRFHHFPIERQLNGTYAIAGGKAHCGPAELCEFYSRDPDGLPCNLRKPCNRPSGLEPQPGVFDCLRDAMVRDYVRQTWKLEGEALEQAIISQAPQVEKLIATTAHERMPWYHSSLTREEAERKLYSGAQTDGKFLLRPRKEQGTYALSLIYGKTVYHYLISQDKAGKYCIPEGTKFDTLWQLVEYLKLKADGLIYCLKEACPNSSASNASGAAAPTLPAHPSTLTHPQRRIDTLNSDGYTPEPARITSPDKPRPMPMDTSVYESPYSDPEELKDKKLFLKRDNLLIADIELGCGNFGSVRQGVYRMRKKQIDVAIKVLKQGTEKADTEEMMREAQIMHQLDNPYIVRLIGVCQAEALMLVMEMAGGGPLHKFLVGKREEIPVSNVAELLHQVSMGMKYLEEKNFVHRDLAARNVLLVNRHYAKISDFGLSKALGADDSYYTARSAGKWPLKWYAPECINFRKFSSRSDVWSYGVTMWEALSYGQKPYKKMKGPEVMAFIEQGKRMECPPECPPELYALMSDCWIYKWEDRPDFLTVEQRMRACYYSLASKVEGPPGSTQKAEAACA

inhibition [%]	SMILES
< 50	O=c1c(Cl)c(OCc2ccc(F)cc2F)cc(CO)n1-c1c(F)cccc1F

Target: Non-receptor tyrosine-protein kinase TYK2 (Homo sapiens) (UniProt P29597)
Assay: Inhibition of TYK2 at 10 uM
Details: not given

inhibition [%]	SMILES
< 50	O=c1c(Cl)c(OCc2ccc(F)cc2F)cc(CO)n1-c1c(F)cccc1F

Target: Inhibitor of nuclear factor kappa-B kinase subunit beta (Homo sapiens) (UniProt O14920)
Assay: Inhibition of IKK-beta at 10 uM
Details: not given

Chain of Inhibitor of nuclear factor kappa-B kinase subunit beta (Homo sapiens) (O14920 whole entry): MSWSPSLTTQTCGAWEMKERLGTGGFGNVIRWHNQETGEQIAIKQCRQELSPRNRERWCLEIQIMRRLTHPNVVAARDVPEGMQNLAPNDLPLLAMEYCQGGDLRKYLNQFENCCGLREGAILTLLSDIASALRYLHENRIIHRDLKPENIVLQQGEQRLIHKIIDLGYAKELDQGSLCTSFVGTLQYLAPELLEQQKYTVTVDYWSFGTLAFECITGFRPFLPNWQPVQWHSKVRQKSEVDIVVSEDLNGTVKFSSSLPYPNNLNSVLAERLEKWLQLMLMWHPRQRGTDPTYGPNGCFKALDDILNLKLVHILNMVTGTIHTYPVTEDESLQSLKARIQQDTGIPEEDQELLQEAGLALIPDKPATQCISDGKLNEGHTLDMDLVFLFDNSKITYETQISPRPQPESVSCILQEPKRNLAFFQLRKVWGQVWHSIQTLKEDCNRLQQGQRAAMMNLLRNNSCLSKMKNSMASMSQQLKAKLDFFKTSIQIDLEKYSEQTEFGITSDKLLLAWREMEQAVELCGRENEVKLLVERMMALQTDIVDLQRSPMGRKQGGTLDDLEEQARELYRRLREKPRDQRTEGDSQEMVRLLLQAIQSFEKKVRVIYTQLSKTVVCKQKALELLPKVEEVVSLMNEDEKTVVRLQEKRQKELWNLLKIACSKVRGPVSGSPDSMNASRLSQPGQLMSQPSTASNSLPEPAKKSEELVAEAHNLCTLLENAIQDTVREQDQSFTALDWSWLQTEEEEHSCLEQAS

inhibition [%]	SMILES
< 50	O=c1c(Cl)c(OCc2ccc(F)cc2F)cc(CO)n1-c1c(F)cccc1F

Target: Tyrosine-protein kinase JAK3 (Homo sapiens) (UniProt P52333)
Assay: Inhibition of JAK3 at 10 uM
Details: not given

inhibition [%]	SMILES
< 50	O=c1c(Cl)c(OCc2ccc(F)cc2F)cc(CO)n1-c1c(F)cccc1F

Target: Rho-associated protein kinase 2 (Homo sapiens) (UniProt O75116)
Assay: Inhibition of ROCK2 at 10 uM
Details: not given

inhibition [%]	SMILES
< 50	O=c1c(Cl)c(OCc2ccc(F)cc2F)cc(CO)n1-c1c(F)cccc1F

Tested on: not listed separately
Assay: Metabolic stability in human liver microsomes assessed as compound remaining at 2 uM after 45 mins by LC/MS analysis
Type: ADME, Microsome
Details: read-out: Stability

remaining at 0.75 h, 2 µM [%]	SMILES
70	O=c1c(Cl)c(OCc2ccc(F)cc2F)cc(CO)n1-c1c(F)cccc1F

Tested on: not listed separately
Assay: Half life in iv and po dosed Sprague-Dawley rat
Type: ADME, organism-based
Details: in vivo

half-life [min]	SMILES
90	O=c1c(Cl)c(OCc2ccc(F)cc2F)cc(CO)n1-c1c(F)cccc1F

Tested on: not listed separately
Assay: Inhibition of PDGFR at 10 uM
Details: not given

inhibition [%]	SMILES
< 50	O=c1c(Cl)c(OCc2ccc(F)cc2F)cc(CO)n1-c1c(F)cccc1F

Target: Cyclin-dependent kinase 2 (Homo sapiens) (UniProt P24941)
Assay: Inhibition of CDK2 at 10 uM
Details: not given

inhibition [%]	SMILES
< 50	O=c1c(Cl)c(OCc2ccc(F)cc2F)cc(CO)n1-c1c(F)cccc1F

Target: MAP kinase-activated protein kinase 2 (Homo sapiens) (UniProt P49137)
Assay: Inhibition of MK2 at 10 uM
Details: not given

inhibition [%]	SMILES
< 50	O=c1c(Cl)c(OCc2ccc(F)cc2F)cc(CO)n1-c1c(F)cccc1F

Target: Vascular endothelial growth factor receptor 1 (Homo sapiens) (UniProt P17948)
Assay: Inhibition of FLT1 at 10 uM
Details: not given

inhibition [%]	SMILES
< 50	O=c1c(Cl)c(OCc2ccc(F)cc2F)cc(CO)n1-c1c(F)cccc1F

Target: Dual specificity mitogen-activated protein kinase kinase 1 (Homo sapiens) (UniProt Q02750)
Assay: Inhibition of MEK1 at 10 uM
Details: not given

inhibition [%]	SMILES
< 50	O=c1c(Cl)c(OCc2ccc(F)cc2F)cc(CO)n1-c1c(F)cccc1F

Tested on: not listed separately
Assay: Solubility of the compound
Type: physicochemical
Details: not given

solubility [µg/mL]	SMILES
< 10	O=c1c(Cl)c(OCc2ccc(F)cc2F)cc(CO)n1-c1c(F)cccc1F

Target: Mitogen-activated protein kinase 11 (Homo sapiens) (UniProt Q15759)
Assay: Inhibition of p38beta at 10 uM
Details: not given

inhibition	SMILES
Active	O=c1c(Cl)c(OCc2ccc(F)cc2F)cc(CO)n1-c1c(F)cccc1F

Target: Rho-associated protein kinase 1 (Homo sapiens) (UniProt Q13464)
Assay: Inhibition of ROCK1 at 10 uM
Details: not given

Chain of Rho-associated protein kinase 1 (Homo sapiens) (Q13464 2-1354 limits assumed): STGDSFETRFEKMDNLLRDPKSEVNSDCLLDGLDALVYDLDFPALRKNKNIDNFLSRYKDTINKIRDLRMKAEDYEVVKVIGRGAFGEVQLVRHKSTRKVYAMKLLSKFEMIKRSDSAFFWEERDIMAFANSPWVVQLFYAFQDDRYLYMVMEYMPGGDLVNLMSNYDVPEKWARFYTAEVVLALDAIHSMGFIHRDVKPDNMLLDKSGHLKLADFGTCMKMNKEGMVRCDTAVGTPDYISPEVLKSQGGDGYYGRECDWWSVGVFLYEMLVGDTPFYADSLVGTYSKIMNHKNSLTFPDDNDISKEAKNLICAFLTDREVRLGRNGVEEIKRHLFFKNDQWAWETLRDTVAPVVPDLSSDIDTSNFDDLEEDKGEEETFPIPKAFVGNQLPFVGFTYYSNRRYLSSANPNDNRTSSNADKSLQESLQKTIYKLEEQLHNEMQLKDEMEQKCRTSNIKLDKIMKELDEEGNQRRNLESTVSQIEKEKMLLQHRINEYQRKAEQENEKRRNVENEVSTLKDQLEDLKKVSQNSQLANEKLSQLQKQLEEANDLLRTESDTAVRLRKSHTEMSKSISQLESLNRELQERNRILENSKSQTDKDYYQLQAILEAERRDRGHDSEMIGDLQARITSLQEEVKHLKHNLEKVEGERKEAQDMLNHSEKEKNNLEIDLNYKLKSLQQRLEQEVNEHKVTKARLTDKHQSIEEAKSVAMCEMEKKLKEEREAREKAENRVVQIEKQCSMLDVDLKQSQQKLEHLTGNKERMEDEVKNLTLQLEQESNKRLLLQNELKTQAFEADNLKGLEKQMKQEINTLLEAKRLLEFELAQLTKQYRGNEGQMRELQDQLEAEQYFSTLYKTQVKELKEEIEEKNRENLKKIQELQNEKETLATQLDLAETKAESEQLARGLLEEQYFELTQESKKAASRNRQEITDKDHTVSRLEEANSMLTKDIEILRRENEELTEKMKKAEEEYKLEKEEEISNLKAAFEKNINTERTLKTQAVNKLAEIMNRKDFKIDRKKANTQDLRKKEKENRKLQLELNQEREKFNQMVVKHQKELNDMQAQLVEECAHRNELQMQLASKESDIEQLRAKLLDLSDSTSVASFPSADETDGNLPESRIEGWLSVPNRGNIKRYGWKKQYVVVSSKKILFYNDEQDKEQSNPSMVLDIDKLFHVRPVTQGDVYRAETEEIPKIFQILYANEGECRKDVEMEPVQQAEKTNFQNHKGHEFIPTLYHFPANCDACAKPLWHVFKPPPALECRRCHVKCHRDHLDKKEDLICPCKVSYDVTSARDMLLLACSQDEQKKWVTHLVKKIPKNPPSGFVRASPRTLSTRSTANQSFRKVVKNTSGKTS

inhibition [%]	SMILES
< 50	O=c1c(Cl)c(OCc2ccc(F)cc2F)cc(CO)n1-c1c(F)cccc1F

Tested on: not listed separately
Assay: Inhibition of JNK at 10 uM
Details: not given

inhibition [%]	SMILES
< 50	O=c1c(Cl)c(OCc2ccc(F)cc2F)cc(CO)n1-c1c(F)cccc1F

Target: Tyrosine-protein kinase BTK (Homo sapiens) (UniProt Q06187)
Assay: Inhibition of BTK at 10 uM
Details: not given

Chain of Tyrosine-protein kinase BTK (Homo sapiens) (Q06187 whole entry): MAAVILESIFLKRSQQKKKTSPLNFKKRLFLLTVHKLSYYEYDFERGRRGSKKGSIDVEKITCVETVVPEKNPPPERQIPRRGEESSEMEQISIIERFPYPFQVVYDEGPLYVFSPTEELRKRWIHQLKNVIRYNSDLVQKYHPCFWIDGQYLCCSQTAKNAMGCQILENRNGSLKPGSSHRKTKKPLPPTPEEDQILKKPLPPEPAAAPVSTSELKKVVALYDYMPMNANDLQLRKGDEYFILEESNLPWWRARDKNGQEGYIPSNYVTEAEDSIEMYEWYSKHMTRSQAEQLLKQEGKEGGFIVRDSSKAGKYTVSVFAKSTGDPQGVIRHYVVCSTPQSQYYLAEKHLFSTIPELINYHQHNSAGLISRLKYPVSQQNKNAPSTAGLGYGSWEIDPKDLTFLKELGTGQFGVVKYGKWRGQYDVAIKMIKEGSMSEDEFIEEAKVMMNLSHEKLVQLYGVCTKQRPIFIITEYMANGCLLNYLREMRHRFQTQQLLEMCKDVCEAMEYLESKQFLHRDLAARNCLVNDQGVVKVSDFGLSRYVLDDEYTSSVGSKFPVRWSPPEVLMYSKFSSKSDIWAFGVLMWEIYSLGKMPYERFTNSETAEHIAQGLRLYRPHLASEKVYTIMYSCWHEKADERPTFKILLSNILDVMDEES

inhibition [%]	SMILES
< 50	O=c1c(Cl)c(OCc2ccc(F)cc2F)cc(CO)n1-c1c(F)cccc1F

Target: Mitogen-activated protein kinase 13 (Homo sapiens) (UniProt O15264)
Assay: Inhibition of p38delta at 10 uM
Details: not given

inhibition [%]	SMILES
< 50	O=c1c(Cl)c(OCc2ccc(F)cc2F)cc(CO)n1-c1c(F)cccc1F

Target: Tyrosine-protein kinase JAK2 (Homo sapiens) (UniProt O60674)
Assay: Inhibition of JAK2 at 10 uM
Details: not given

inhibition [%]	SMILES
< 50	O=c1c(Cl)c(OCc2ccc(F)cc2F)cc(CO)n1-c1c(F)cccc1F

From ChEMBL document CHEMBL1795280, “Design, synthesis and activity of a potent, selective series of N-aryl pyridinone inhibitors of p38 kinase” (Bioorg Med Chem Lett, 2011)
